Test results published in ChEMBL document CHEMBL4043277, “Enantioselective inhibitory abilities of enantiomers of notoamides against RANKL-induced formation of multinuclear osteoclasts” (Bioorg Med Chem Lett, 2017).
Active and inactive are the calls of the source. The rule behind the calls is not given here.

How the values were obtained:
[1] = Inhibition of RANKL-induced formation of multinuclear osteoclasts in mouse RAW264 cells after 4 days by p-NPP substrate based absorbance method; format: functional, cell-based; details: RAW264.7, 96 h
Outline: (§1)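 RAW264 cells in MEMα/10% FBS were plated for one day, then treated with compound plus soluble RANKL (250 ng/mL) for four days. After a PBS wash, cells were lysed on ice for 10 min in TRAP buffer (tartrate/acetate, pH 5.7). Extract was incubated with 2.5 mM p-nitrophenyl phosphate at 37°C for 4 h and stopped with NaOH. A405 was read in quadruplicate.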

[2] = system: RAW264; assay: Inhibition of RANKL-induced formation of multinuclear osteoclasts in mouse RAW264 cells at 5 uM after 4 days by TRAP staining based assay; format: functional, cell-based
Outline: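 RAW264 cells were treated with compound plus soluble RANKL (250 ng/mL) for four days, then fixed in 4% paraformaldehyde for 10 min at room temperature. They were stained 1 h at room temperature with naphthol AS-MX phosphate/fast red violet LB in tartrate/acetate, pH 5.2. TRAP-positive cells with three or more nuclei were scored as multinuclear osteoclasts.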

[3] = Inhibition of RANKL-induced Nfatc1 mRNA expression in mouse RAW264 cells at 5 uM after 5 days by RT-PCR method relative to control; format: functional; details: RAW264.7, 120 h
Outline: (§2)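 RAW264 cells grown in MEMα with 10% heat-inactivated FBS and penicillin/streptomycin at 37°C, 5% CO2. Cells were co-treated with RANKL (50 ng/mL) and compound for five days. Total RNA was analysed by real-time RT-PCR with SYBR Green: 95 °C 10 min, then cycles of 95 °C 10 s, annealing 5 s, 72 °C 14 s. Expression was calculated from duplicate experiments.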

[4] = Inhibition of RANKL-induced Acp5 mRNA expression in mouse RAW264 cells at 5 uM after 5 days by RT-PCR method relative to control; format: functional; details: RAW264.7, 120 h; outline: as §2
[5] = Inhibition of RANKL-induced Ctsk mRNA expression in mouse RAW264 cells at 5 uM after 5 days by RT-PCR method relative to control; format: functional; details: RAW264.7, 120 h; outline: as §2
[6] = Inhibition of RANKL-induced Atp6v0d2 mRNA expression in mouse RAW264 cells at 5 uM after 5 days by RT-PCR method relative to control; format: functional; details: RAW264.7, 120 h; outline: as §2
[7] = Inhibition of RANKL-induced Dcstamp mRNA expression in mouse RAW264 cells at 5 uM after 5 days by RT-PCR method relative to control; format: functional; details: RAW264.7, 120 h; outline: as §2
[8] = Inhibition of RANKL-induced Ocstamp mRNA expression in mouse RAW264 cells at 5 uM after 5 days by RT-PCR method relative to control; format: functional; details: RAW264.7, 120 h; outline: as §2
[9] = system: RAW264; assay: Inhibition of RANKL-induced formation of multinuclear osteoclasts in mouse RAW264 cells at 10 ug/ml after 4 days by p-NPP substrate based absorbance method; format: functional, cell-based; outline: as §1

| SMILES | osteoclast formation inhibition (active/not active) [9] | further results |
| --- | --- | --- |
| CC(C)=CCc1c(O)ccc2c3c([nH]c12)C(C)(C)[C@@H]1C[C@@]24CCCN2C(=O)[C@]1(C3)NC4=O |  | IC50 [1]: 1.7 µM; inhibition [2]: inactive; inhibition at 5 µM [3]: 20 to 50%; inhibition at 5 µM [4]: 20 to 50%; inhibition at 5 µM [5]: 20 to 50%; inhibition at 5 µM [6]: 20 to 50%; inhibition at 5 µM [7]: 20 to 50%; inhibition at 5 µM [8]: 20 to 50% |
| CC1(C)C=Cc2c(ccc3c4c([nH]c23)C(C)(C)[C@H]2C[C@@]35CCCN3C(=O)[C@]2(C4)NC5=O)O1 | Active |  |
| CC1(C)C=Cc2c(ccc3c2N(O)C(=O)[C@@]32C[C@@]34NC(=O)[C@]5(CCCN5C3=O)C[C@H]4C2(C)C)O1 | Active |  |
| C=CC(C)(C)[C@]1(C[C@@H]2NC(=O)[C@@H]3CCCN3C2=O)C(=O)Nc2c1ccc1c2C=CC(C)(C)O1 | inactive |  |
| CC1(C)C=Cc2c(ccc3c2NC(=O)[C@]32C[C@]34NC(=O)[C@@]5(CCCN5C3=O)C[C@@H]4C2(C)C)O1 | Active |  |
| CC1(C)C=Cc2c(ccc3c2N(O)C(=O)[C@]32C[C@]34NC(=O)[C@@]5(CCCN5C3=O)C[C@@H]4C2(C)C)O1 | Active |  |
| CC1(C)C=Cc2c(ccc3c4c([nH]c23)C(C)(C)[C@@H]2C[C@]35CCCN3C(=O)[C@@]2(C4)NC5=O)O1 | Active |  |
| CC1(C)C=Cc2c(ccc3c2NC(=O)[C@@]32C[C@@]34NC(=O)[C@]5(CCCN5C3=O)C[C@H]4C2(C)C)O1 | Active |  |
| CC(C)=CCc1c(O)ccc2c3c([nH]c12)C(C)(C)[C@H]1CC24CCCN2C(=O)C1(C3)NC4=O (mixture of isomers) | Active |  |
| CC(C)=CCc1c(O)ccc2c3c([nH]c12)C(C)(C)[C@H]1C[C@]24CCCN2C(=O)[C@@]1(C3)NC4=O |  | IC50 [1]: 4.4 µM |
| C=CC(C)(C)[C@@]12Nc3c(ccc4c3C=CC(C)(C)O4)[C@]1(O)C[C@H]1C(=O)N3CCC[C@H]3C(=O)N12 | inactive |  |
